{"data": "Published values from different studies", "cell line": "NCI-H23", "read-out": "cell growth or viability", "note": "Compare with care: the assays were run in different laboratories."}
{"Compound": "COc1ccc(C(=O)/C=C/c2cc3c(cc2Br)OCO3)cc1S(N)(=O)=O", "method": "SRB", "time": "48 h", "endpoint": "GI50", "result": "4.3 µM"}
{"Compound": "c1ccc(-c2n(Cc3ccc4ccccc4c3)cc[n+]2Cc2ccc3ccccc3c2)cc1", "method": "SRB", "endpoint": "TGI", "result": "2.35 µM"}
{"Compound": "COc1ccc(C(=O)/C=C/c2cccc(Br)c2)cc1S(N)(=O)=O", "method": "SRB", "tested at": "10 µM", "endpoint": "inhibition", "result": "166%"}
{"Compound": "Cc1cc(C)n(C(=S)[S][Au][PH](CCCCCC[PH]([Au][S]C(=S)n2nc(C)cc2C)(c2ccccc2)c2ccccc2)(c2ccccc2)c2ccccc2)n1", "method": "SRB", "endpoint": "GI50", "result": "1.54 µM"}
{"Compound": "CCCc1n(Cc2ccc3ccccc3n2)cc[n+]1Cc1ccc2ccccc2n1", "method": "SRB", "endpoint": "TGI", "result": "15 µM"}
{"Compound": "COc1ccc(-c2ccc(-c3ccc(C(=N)N)nc3)s2)cc1Cl", "method": "SRB", "endpoint": "GI50", "result": "1.8 µM"}
{"Compound": "O=C1NC(=NCc2cccs2)S/C1=C\\c1ccc2ncccc2c1", "endpoint": "IC50", "result": "> 10 µM"}
{"Compound": "COc1cc(-c2ccc(-c3ccc(C(=N)N)nc3)s2)cc(OC)c1OC", "method": "SRB", "endpoint": "GI50", "result": "6.4 µM"}
{"Compound": "O=C(/C=C/c1ccc2c(=O)n(CC3CCCCC3)cnc2c1)NO", "method": "SRB", "time": "48 h", "endpoint": "IC50", "result": "2.29 µM"}
{"Compound": "COc1ccc(C(=O)/C=C/c2cccc3ccccc23)cc1S(N)(=O)=O", "method": "SRB", "tested at": "10 µM", "endpoint": "inhibition", "result": "120%"}
{"Compound": "CC/C(=C(\\c1ccccc1)c1ccc(OCCN(C)C)cc1)c1ccccc1", "method": "ATP luminescence", "time": "72 h", "endpoint": "EC90", "result": "18.3 µM"}
{"Compound": "CCCc1n(Cc2ccc3ccccc3n2)cc[n+]1Cc1ccc2ccccc2c1", "method": "SRB", "endpoint": "TGI", "result": "10.6 µM"}
{"Compound": "O=C(/C=C/c1ccc2ncn(CCCl)c(=O)c2c1)NO", "method": "SRB", "time": "48 h", "endpoint": "IC50", "result": "3.2 µM"}
{"Compound": "COc1ccc(C(=O)/C=C/c2cccc(Cl)c2Cl)cc1S(N)(=O)=O", "method": "SRB", "time": "48 h", "endpoint": "GI50", "result": "3.8 µM"}
{"Compound": "CCc1n(Cc2ccc3ccccc3n2)cc[n+]1Cc1ccc2ccccc2n1", "method": "SRB", "endpoint": "TGI", "result": "8.66 µM"}
{"Compound": "COc1ccc(C(=O)/C=C/c2c(F)cccc2Cl)cc1S(N)(=O)=O", "method": "SRB", "tested at": "10 µM", "endpoint": "inhibition", "result": "116%"}
{"Compound": "COc1cccc(Oc2ccccc2NC(=O)CNC(=O)c2cccc3ccccc23)c1", "method": "SRB", "time": "48 h", "endpoint": "GI50", "result": "0.741 µM"}
